In ChEMBL document CHEMBL2176929, “Hepatoprotective iridoid glycosides from the roots of Rehmannia glutinosa” (J Nat Prod, 2012):
pIC50: −log10 of the molar value.

What was measured:
A2780 = test: Cytotoxicity against human A2780 cells after 4 days by MTT assay; type: functional, cell-based; details: A2780, 96 h
A549 = test: Cytotoxicity against human A549 cells after 4 days by MTT assay; type: functional, cell-based; details: A549, 96 h
BGC-823 = test: Cytotoxicity against human BGC823 cells after 4 days by MTT assay; type: functional, cell-based; details: BGC-823, 96 h
Bel-7402 = test: Cytotoxicity against human Bel7402 cells after 4 days by MTT assay; type: functional, cell-based; details: Bel-7402, 96 h
HCT-8 = test: Cytotoxicity against human HCT8 cells after 4 days by MTT assay; type: functional, cell-based; details: HCT-8, 96 h
[1] = Hepatoprotective activity in human HL7702 cells assessed as inhibition of D-galactosamine-induced cell damage at 10 uM preincubated for 1 hr prior to D-galactosamine challenge measured after 24 hrs by MTT assay relative to untreated control; type: functional; details: L02
Method in brief: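 HL-7702 cells, 2 × 10^4 per well in RPMI 1640 with 10% FCS and penicillin/streptomycin, precultured 24 h at 37 °C in 5% CO2. Pretreated 1 h with samples (10 μM) or bicyclol (10 μM, positive control) in fresh medium, then given 25 mM D-galactosamine for 24 h. Medium removed, 0.5 mg/mL MTT for 4 h, formazan dissolved in DMSO, OD read at 492 nm. Inhibition (%) calculated by formula. Mean ± SD, n = 3 (normal/control n = 6).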

L02 = test: Hepatoprotective activity in D-galactosamine-treated human HL7702 cells assessed as survival rate at 10 uM preincubated for 1 hr prior to D-galactosamine challenge measured after 24 hrs by MTT assay relative to normal cell; type: functional; details: read-out: Survival
Method in brief: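 HL-7702 cells, 2 × 10^4 per well in RPMI 1640 with 10% fetal calf serum, penicillin and streptomycin, precultured 24 h at 37 °C, 5% CO2. Test samples added in fresh medium for 1 h, then 25 mM D-galactosamine for 24 h. MTT 0.5 mg/mL, 4 h; formazan dissolved in DMSO, OD at 492 nm. Bicyclol 10 μM positive control; means ± SD, n = 3.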

Compound | pIC50 (A2780) | pIC50 (A549) | pIC50 (BGC-823) | pIC50 (Bel-7402) | pIC50 (HCT-8) | inhibition at 10 µM [1] [%] | viability at 10 µM (L02) [%]
C[C@]1(O)C[C@@H](OC(=O)CCc2cc(O)ccn2)[C@@H]2C=CO[C@@H](O[C@@H]3O[C@H](CO)[C@@H](O)[C@H](O)[C@H]3O)[C@@H]21 [REHMAGLUTOSIDE D] | < 5.00 | < 5.00 | < 5.00 | < 5.00 | < 5.00 |  | 
COc1cc([C@@H]2Oc3c(O)cc(/C=C/C(=O)O[C@@H]4C[C@](C)(O)[C@H]5[C@H](O[C@@H]6O[C@H](CO)[C@@H](O)[C@H](O)[C@H]6O)OC=C[C@H]54)cc3[C@H]2CO)ccc1O [REHMAGLUTOSIDE E] | < 5.00 | < 5.00 | < 5.00 | < 5.00 | < 5.00 |  | 
C[C@]1(O)C[C@@H](O)[C@@H]2C=CO[C@@H](O[C@@H]3O[C@H](CO[C@H]4C[C@H]5[C@@H]([C@@H](O[C@@H]6O[C@H](CO)[C@@H](O)[C@H](O)[C@H]6O)O4)[C@](C)(O)C[C@@H]5O)[C@@H](O)[C@H](O)[C@H]3O)[C@@H]21 [REHMAGLUTOSIDE J] | < 5.00 | < 5.00 | < 5.00 | < 5.00 | < 5.00 | 25.2 | 67.3
COc1cc(C(=O)O[C@@H]2C[C@](C)(O)[C@H]3[C@H](O[C@@H]4O[C@H](CO)[C@@H](O)[C@H](O)[C@H]4O)OC=C[C@H]32)ccc1O[C@@H]1O[C@H](CO)[C@@H](O)[C@H](O)[C@H]1O [REHMAGLUTOSIDE B] | < 5.00 | < 5.00 | < 5.00 | < 5.00 | < 5.00 |  | 
COc1cc(C(=O)O[C@@H]2C[C@](C)(O)[C@H]3[C@H](O[C@@H]4O[C@H](CO)[C@@H](O)[C@H](O)[C@H]4O)OC=C[C@H]32)cc(OC)c1O[C@@H]1O[C@@H](C)[C@H](O)[C@@H](O)[C@H]1O [REHMAGLUTOSIDE C] | < 5.00 | < 5.00 | < 5.00 | < 5.00 | < 5.00 | 33.6 | 71
CC(/C=C/[C@@]1(O)C(C)(C)CCC[C@@]1(C)O[C@@H]1O[C@H](CO)[C@@H](O)[C@H](O)[C@H]1O)=C\C(=O)O[C@@H]1C[C@](C)(O)[C@H]2[C@H](O[C@@H]3O[C@H](CO)[C@@H](O)[C@H](O)[C@H]3O)OC=C[C@H]21 [REHMAGLUTOSIDE I] | < 5.00 | < 5.00 | < 5.00 | < 5.00 | < 5.00 | 28.2 | 68.6
COC(=O)c1cc(OC)c2c(c1-c1c(CO)cc(OC)c3c1OCO3)OCO2 [BICYCLOL] |  |  |  |  |  | 16.7 | 63.6
C[C@]1(O)C[C@@H](O)[C@@H]2C=CO[C@@H](O[C@@H]3O[C@H](CO[C@@H]4C[C@H]5[C@@H]([C@@H](O[C@@H]6O[C@H](CO)[C@@H](O)[C@H](O)[C@H]6O)O4)[C@](C)(O)C[C@@H]5O)[C@@H](O)[C@H](O)[C@H]3O)[C@@H]21 [REHMAGLUTOSIDE K] | < 5.00 | < 5.00 | < 5.00 | < 5.00 | < 5.00 | 35.5 | 71.8
CC(/C=C/[C@@]1(O)C(C)(C)CCC[C@@]1(C)O)=C\C(=O)O[C@@H]1C[C@](C)(O)[C@H]2[C@H](O[C@@H]3O[C@H](CO)[C@@H](O)[C@H](O)[C@H]3O)OC=C[C@H]21 [REHMAGLUTOSIDE F] | < 5.00 | < 5.00 | < 5.00 | < 5.00 | < 5.00 |  | 
CC(/C=C/[C@@]1(O)C(C)(C)CC[C@@H](O)[C@@]1(C)O)=C\C(=O)O[C@@H]1C[C@](C)(O)[C@H]2[C@H](O[C@@H]3O[C@H](CO)[C@@H](O)[C@H](O)[C@H]3O)OC=C[C@H]21 [REHMAGLUTOSIDE H] | < 5.00 | < 5.00 | < 5.00 | < 5.00 | < 5.00 |  | 
CC(/C=C/[C@@]1(O)C(C)(C)C[C@H](O)C[C@@]1(C)O)=C\C(=O)O[C@@H]1C[C@](C)(O)[C@H]2[C@H](O[C@@H]3O[C@H](CO)[C@@H](O)[C@H](O)[C@H]3O)OC=C[C@H]21 [REHMAGLUTOSIDE G] | < 5.00 | < 5.00 | < 5.00 | < 5.00 | < 5.00 | 38.7 | 73.2
C[C@]1(O)C[C@@H](OC(=O)/C=C/c2ccccc2)[C@@H]2C=CO[C@@H](O[C@@H]3O[C@H](CO)[C@@H](O)[C@H](O)[C@H]3O)[C@@H]21 [REHMAGLUTOSIDE A] | < 5.00 | < 5.00 | < 5.00 | < 5.00 | < 5.00 |  | 
